Experimental data reported in ChEMBL document CHEMBL3243941, “Hydrolysis of 3-chloro-3-cephems. Intramolecular nucleophilic attack in cefaclor” (J Med Chem, 1977).
≈ marks a conversion by molar mass, not a printed value.

Tests used:
[1] = Hydrolytic stability of the compound assessed as beta-lactum ring opening rate at pH 10 at 35 degC by UV method; format: physicochemical; conditions: buffer
Procedure, shortened: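 Pseudo-first-order rate constants for β-lactam ring opening, measured by UV at pH 10.0 and 35 °C and reported as k_obsd (s−1).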

Klebsiella pneumoniae = assay: Antibacterial activity against Klebsiella pneumoniae X26 assessed as growth inhibition; format: functional
Klebsiella aerogenes = assay: Antibacterial activity against Enterobacter aerogenes X68 assessed as growth inhibition; format: functional
[2] = Antibacterial activity against Salmonella heidelberg X514 assessed as growth inhibition; format: functional, Salmonella enterica subsp. enterica serovar Heidelberg; conditions: Salmonella enterica
Shigella sp. = assay: Antibacterial activity against Shigella sp. N9 assessed as growth inhibition; format: functional
Escherichia coli = assay: Antibacterial activity against Escherichia coli N10 assessed as growth inhibition; format: functional

**Q.** Which results are given for CC1=C(C(=O)O)N2C(=O)[C@@H](NC(=O)Cc3cccs3)[C@H]2SC1?
**A.** k obsd [1]: 1.07e-05 s⁻¹; MIC (Klebsiella pneumoniae): 10 µg/mL (≈ 29.5 µM); MIC (Klebsiella aerogenes): 30 µg/mL (≈ 88.6 µM); MIC [2]: 29 µg/mL (≈ 85.7 µM); MIC (Shigella sp.): 120 µg/mL (≈ 355 µM); MIC (Escherichia coli): 116 µg/mL (≈ 343 µM)

**Q.** For O=C(Cc1cccs1)N[C@@H]1C(=O)N2C(C(=O)O)=C(Cl)CS[C@H]12, which k obsd [1] is on record?
**A.** 0.000131 s⁻¹

**Q.** And the MIC (Klebsiella pneumoniae)?
**A.** 0.8 µg/mL (≈ 2.23 µM)

**Q.** And the MIC (Klebsiella aerogenes)?
**A.** 0.9 µg/mL (≈ 2.51 µM)

**Q.** What about the MIC [2] of the same compound?
**A.** 0.9 µg/mL (≈ 2.51 µM)

**Q.** What about the MIC (Shigella sp.) of the same compound?
**A.** 17.5 µg/mL (≈ 48.8 µM)

**Q.** And the MIC (Escherichia coli)?
**A.** 21.2 µg/mL (≈ 59.1 µM)

**Q.** Which k obsd [1] does the source give for N[C@@H](C(=O)N[C@@H]1C(=O)N2C(C(=O)O)=C(Cl)CS[C@H]12)c1ccccc1 [CEFACLOR ANHYDROUS] here?
**A.** 0.000287 s⁻¹

**Q.** Which k obsd [1] does the source give for CC(=O)OCC1=C(C(=O)O)N2C(=O)[C@@H](NC(=O)Cc3cccs3)[C@H]2SC1 [CEPHALOTHIN] here?
**A.** 9.7e-05 s⁻¹

**Q.** And the MIC (Klebsiella pneumoniae)?
**A.** 1 µg/mL (≈ 2.52 µM)

**Q.** And the MIC (Klebsiella aerogenes)?
**A.** 3 µg/mL (≈ 7.57 µM)

**Q.** And the MIC [2]?
**A.** 1 µg/mL (≈ 2.52 µM)

**Q.** What about the MIC (Shigella sp.) of the same compound?
**A.** 14 µg/mL (≈ 35.3 µM)

**Q.** What about the MIC (Escherichia coli) of the same compound?
**A.** 15 µg/mL (≈ 37.8 µM)

**Q.** Which k obsd [1] does the source give for O=C(COc1ccccc1)N[C@@H]1C(=O)N2C(C(=O)O)=C(Cl)CS[C@H]12 here?
**A.** 0.000183 s⁻¹
